Results on three molecules are retold here after publication PMC6815762 (Drug Design, Development and Therapy, 2019).

Assay [1] concerns hCMEC/D3 cells. Briefly: Cell proliferation assay. The format is cell-based, human. The note with it: 48 hr incubation, MTT, 570 nm, p > 0.05.
Assay [2] concerns the target integrin αvβ3 (Homo sapiens, UniProt P05106+P06756). Briefly: Determination of the dissociation constant by ELISA. The format is binding. In short, it runs like this: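 Solution-phase ELISA after Friguet. Integrin αvβ3 (serial, 0.5–32 nM) was equilibrated with test peptide (0.5 nM) for 4 hrs at 37°C. The mixture was moved to wells precoated with anti-integrin αvβ3 antibody (1:50) for 1 hr at room temperature, washed, and bound complexes detected by ELISA. Absorbance was taken without receptor (A0) and at each receptor concentration (A). Run in triplicate; Kd from one-site specific binding nonlinear regression.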
In general terms: ELISA stands for enzyme-linked immunosorbent assay.

For assay [3], the system named is hCMEC/D3 cells. Briefly: Tube formation assay on Matrigel. The format is cell-based, human. The note with it: VEGF 10 ng/mL, positive control, 12 hr.
For assay [4], the target named is integrin αvβ3 (UniProt P06756). Briefly: ELISA.
Sequence of integrin αvβ3 (UniProt P06756) (P06756 31-1048, chain 1 of 2): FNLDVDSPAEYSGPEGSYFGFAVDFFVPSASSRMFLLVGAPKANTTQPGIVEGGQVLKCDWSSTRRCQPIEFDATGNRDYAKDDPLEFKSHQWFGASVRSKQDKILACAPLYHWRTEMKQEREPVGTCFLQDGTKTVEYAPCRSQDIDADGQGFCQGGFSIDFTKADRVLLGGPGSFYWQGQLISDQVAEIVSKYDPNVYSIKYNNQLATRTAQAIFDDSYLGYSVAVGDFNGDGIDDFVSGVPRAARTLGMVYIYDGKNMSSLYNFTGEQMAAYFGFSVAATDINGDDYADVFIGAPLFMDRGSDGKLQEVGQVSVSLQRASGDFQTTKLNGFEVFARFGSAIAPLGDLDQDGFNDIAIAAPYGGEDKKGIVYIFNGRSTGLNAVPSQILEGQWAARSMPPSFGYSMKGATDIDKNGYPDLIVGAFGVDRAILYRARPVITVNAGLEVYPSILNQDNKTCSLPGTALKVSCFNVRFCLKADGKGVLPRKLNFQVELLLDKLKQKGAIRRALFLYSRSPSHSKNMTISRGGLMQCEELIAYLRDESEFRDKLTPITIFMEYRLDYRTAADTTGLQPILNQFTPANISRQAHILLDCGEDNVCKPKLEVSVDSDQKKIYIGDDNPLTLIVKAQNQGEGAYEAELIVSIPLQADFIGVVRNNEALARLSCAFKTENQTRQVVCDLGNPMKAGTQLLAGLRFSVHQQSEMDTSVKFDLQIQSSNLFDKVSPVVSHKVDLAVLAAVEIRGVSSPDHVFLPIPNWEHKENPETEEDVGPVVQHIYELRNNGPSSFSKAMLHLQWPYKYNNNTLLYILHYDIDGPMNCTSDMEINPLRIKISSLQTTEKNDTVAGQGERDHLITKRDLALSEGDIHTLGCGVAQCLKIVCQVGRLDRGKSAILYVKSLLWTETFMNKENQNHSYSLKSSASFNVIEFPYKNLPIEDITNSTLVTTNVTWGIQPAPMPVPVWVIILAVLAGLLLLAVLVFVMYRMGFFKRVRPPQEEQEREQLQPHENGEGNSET
Sequence of integrin αvβ3 (UniProt P06756) (P05106 27-788, chain 2 of 2, further chain): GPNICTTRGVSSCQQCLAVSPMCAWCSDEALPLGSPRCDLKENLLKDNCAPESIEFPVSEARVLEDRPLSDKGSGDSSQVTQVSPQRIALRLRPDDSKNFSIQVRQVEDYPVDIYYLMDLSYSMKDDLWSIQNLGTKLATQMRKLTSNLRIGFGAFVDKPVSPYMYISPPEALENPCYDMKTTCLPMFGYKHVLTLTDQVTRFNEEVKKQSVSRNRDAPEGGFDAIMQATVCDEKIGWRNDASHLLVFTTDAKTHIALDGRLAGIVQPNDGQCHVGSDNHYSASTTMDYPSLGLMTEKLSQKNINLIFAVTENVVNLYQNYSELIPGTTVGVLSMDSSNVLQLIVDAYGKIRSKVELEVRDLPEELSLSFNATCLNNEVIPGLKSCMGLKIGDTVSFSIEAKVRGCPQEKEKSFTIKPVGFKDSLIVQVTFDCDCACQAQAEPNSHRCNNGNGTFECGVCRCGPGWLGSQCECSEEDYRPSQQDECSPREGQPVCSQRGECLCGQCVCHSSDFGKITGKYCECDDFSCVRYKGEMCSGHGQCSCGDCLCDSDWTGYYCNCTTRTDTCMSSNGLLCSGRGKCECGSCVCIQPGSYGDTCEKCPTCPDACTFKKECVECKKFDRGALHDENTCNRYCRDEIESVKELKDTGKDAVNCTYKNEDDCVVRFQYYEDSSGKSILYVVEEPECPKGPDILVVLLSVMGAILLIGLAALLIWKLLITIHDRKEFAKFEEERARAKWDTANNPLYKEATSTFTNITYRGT

Peptide text beside a SMILES is read from it.

As a reminder, the Kd is the concentration at which binding is half-saturated.

Sequence of integrin αvβ3 (Homo sapiens, UniProt P05106+P06756) (P06756 31-1048): as the sequence (P06756 31-1048, chain 1 of 2) above
Sequence of integrin αvβ3 (Homo sapiens, UniProt P05106+P06756) (P05106 27-788): as the sequence (P05106 27-788, chain 2 of 2, further chain) above

Turning to `N=C(N)NCCC[C@H](NC(=O)[C@@H]1CCCN1C(=O)[C@H](Cc1c[nH]c2ccccc12)NC(=O)[C@H](CCCNC(=N)N)NC(=O)[C@H](Cc1ccccc1)NC(=O)[C@H](CC(=O)O)NC(=O)CNC(=O)[C@@H](N)CCCNC(=N)N)C(=O)O` [GCPF] (H-RGDFRWPR-OH), the proliferation inhibition rate was determined as 0.15% in assay [1] (1 μg/mL), 13.49% in assay [1] (10 μg/mL), 3.90% in assay [1] (100 μg/mL) and 1.98% in assay [1] (1000 μg/mL). For the same molecule, binding in assay [2] was put at a Kd of 2.41 ± 0.455 nM.
VEGF: the “tube formation, result in words” value in assay [3] is “the tube-like structures were developed from clear elongated cell bodies, which connected to form a polygon network”.
As to RGDFRWPR [GCPF peptide], the dissociation constant (Kd) in assay [4] amounted to 2.41 nM.
